# Results published in publication PMC7425423 (Brain Communications, 2020).
# Tested on: T98G, U87MG and E98
# Test: Viability after Gefitinib
# Assay type: cell-based, human
# Conditions: 72 hours, 10 µM
# In short: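 Cells were seeded at 3–5 × 10³/well in 96-well plates and allowed to attach. After 24 h the test compound was added, and viability was read at 72 h by CellTiter-Glo luminescence, normalized as % of control. U87MG and E98 were grown in DMEM and T98G in Eagle MEM, each with 10% heat-inactivated FBS, at 37°C and 5% CO2.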
smiles,measurement,value
COc1cc2ncnc(Nc3ccc(F)c(Cl)c3)c2cc1OCCCN1CCOCC1 [Gefitinib],sensitivity of cell lines (viability),resistance
